Measured values: ChEMBL document CHEMBL4321880 (J Med Chem, 2020)

Assays:
[1] = target: T1, Cytochrome P450 3A5 (Homo sapiens, UniProt P20815); assay: Binding affinity to His-tagged CYP3A5 (unknown origin) expressed in Escherichia coli DH5alpha assessed as five-coordinate HS ferric heme iron state formation with displacement of distal water ligand by EPR spectroscopy
Summary of the method: (§1)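 Continuous-wave X-band EPR of purified recombinant enzyme, alone and in complex with ligand. Spectra were compared against the ligand-free form.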

[2] = target: T1, Cytochrome P450 3A5; assay: Binding affinity to heme in His-tagged CYP3A5 (unknown origin) expressed in Escherichia coli DH5alpha assessed as formation of five-coordinate ferric heme iron by measuring type 1 Soret shift from 417 nm (low spin) to 395 nm (high spin) by UV-vis spectrophotometric titration analysis
Summary of the method: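 Purified recombinant His-tagged CYP3A5 titrated with successive ligand additions until heme absorbance stopped changing. The ligand-free spectrum was subtracted to give difference spectra. Peak-minus-trough values were plotted against ligand concentration and fitted to a binding equation for Kd. Wavelength pairs: ΔA 386–418 nm for the type I shift; ΔA 432–410 nm for the type II shift.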

[3] = target: Cytochrome P450 3A4 (Homo sapiens, UniProt P08684); assay: Binding affinity to His-tagged CYP3A4 (unknown origin) expressed in Escherichia coli DH5alpha assessed as induction of HS formation by EPR spectroscopy; type: ADME; summary of the method: as §1

Measured: Activity

T1 sequence (P20815 whole entry): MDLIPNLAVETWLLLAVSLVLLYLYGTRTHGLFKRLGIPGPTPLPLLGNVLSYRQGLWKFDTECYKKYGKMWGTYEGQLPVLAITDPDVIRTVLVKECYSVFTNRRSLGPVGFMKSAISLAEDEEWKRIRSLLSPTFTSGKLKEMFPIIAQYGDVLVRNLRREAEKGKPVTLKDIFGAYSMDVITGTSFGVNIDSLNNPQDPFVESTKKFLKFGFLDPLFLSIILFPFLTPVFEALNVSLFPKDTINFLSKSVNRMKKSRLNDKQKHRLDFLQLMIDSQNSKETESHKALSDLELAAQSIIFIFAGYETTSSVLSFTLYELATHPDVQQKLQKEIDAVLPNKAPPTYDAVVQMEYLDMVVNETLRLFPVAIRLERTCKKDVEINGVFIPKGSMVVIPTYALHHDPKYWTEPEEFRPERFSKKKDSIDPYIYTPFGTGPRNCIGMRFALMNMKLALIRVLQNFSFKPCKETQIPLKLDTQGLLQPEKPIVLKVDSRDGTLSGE
Chain of Cytochrome P450 3A4 (P08684 whole entry): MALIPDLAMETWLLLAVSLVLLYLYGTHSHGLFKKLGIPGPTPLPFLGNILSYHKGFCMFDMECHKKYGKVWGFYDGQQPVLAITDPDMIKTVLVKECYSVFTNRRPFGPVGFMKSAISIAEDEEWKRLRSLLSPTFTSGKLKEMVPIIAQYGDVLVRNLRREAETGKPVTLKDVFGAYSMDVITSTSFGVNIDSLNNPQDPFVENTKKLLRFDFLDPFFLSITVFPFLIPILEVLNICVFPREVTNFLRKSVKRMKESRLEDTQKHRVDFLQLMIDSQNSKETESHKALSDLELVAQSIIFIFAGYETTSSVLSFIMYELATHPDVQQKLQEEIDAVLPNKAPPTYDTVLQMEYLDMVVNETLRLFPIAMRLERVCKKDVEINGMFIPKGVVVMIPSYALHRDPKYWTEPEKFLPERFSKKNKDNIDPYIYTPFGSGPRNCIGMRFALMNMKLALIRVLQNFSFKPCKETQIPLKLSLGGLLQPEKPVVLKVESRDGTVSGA

Cc1ncc2n1-c1ccc(Cl)cc1C(c1ccccc1F)=NC2 [MIDAZOLAM]
Active: all assays above
